The values that follow come from ChEMBL document CHEMBL4513216, “Probing the Open Global Health Chemical Diversity Library for Multistage-Active Starting Points for Next-Generation Antimalarials” (ACS Infect Dis, 2020).

A short description of this data set: Toxicity liver stage against HepG2, at 10uM. It is filed as cell-based. The arrangement: test concentration 10 uM, cell line HepG2-A16-CD81EGFP. Conditions: human, HepG2-A16-CD81EGFP cells; read-out: INHIBITION
Summed up: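 Uninfected HepG2-A16-CD81EGFP cells, 3 × 10^3 per well, 1536-well, plated on prespotted compound at 10 μM final, parasite-free screening media added to match infected plates; puromycin 10 μM positive, DMSO 0.5% negative; run in parallel with 48 h PbLuc assay at 37 °C, 5% CO2; viability by CellTiter-Glo luminescence, normalized to controls.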
As to `Cc1ccc(C(=O)N(C)CC(=O)NCC(F)(F)F)cn1`, the cytotoxicity at 10 µM was -4.46%.

As for `CC(C)NC(=O)N1CCN2C(=O)N(Cc3ccc(F)cc3)C[C@H]2C1`, the cytotoxicity at 10 µM is 0.88%.

Regarding `CO[C@@H]1CN(c2ccccc2)S(=O)(=O)[C@@]12CCN(Cc1cncs1)C2`, the cytotoxicity at 10 µM was found to be 5.63%.

As for `CO[C@H]1CN(c2ccccc2)S(=O)(=O)[C@@]12CCN(Cc1ccccc1)C2`, the cytotoxicity at 10 µM is -4.86%.

Consider `O=C(NCC1CCCCC1)c1nnn(-c2ccc(Br)cc2)n1`, for which the cytotoxicity at 10 µM was -0.895%.

As for `COC1(CNS(=O)(=O)c2ccccc2Br)CCSC1` (stereo not given), the cytotoxicity at 10 µM was -8.26%.

For `Cn1cnnc1S(=O)(=O)C1CCN(C(=O)c2cccs2)CC1`, the cytotoxicity at 10 µM came to 6.03%.

Turning to `CCn1ncc2c1C(COC)CN(Cc1ccc(OC)cc1)C2` (stereo not given), the cytotoxicity at 10 µM came out at 11.4%.

As to `Cc1nc(CN2C[C@@H]3OCCN(c4ncc(F)cn4)[C@@H]3C2)cs1`, the cytotoxicity at 10 µM was -8.52%.

With `CN(C)C(=O)N1Cc2nnn(C)c2C(COCC2CC2)C1` (stereo not given), the cytotoxicity at 10 µM is -10.7%.

In the case of `CN1CCc2c1nc1c(c2N)CCC1`, the cytotoxicity at 10 µM was found to be 0.0371%.

For the compound `Cc1nn(C)c2c(NCc3ccccn3)ncnc12`, the cytotoxicity at 10 µM is -5.2%.

As to `O=S(=O)(c1ccc(F)c(F)c1)n1cc(Cl)cn1`, the cytotoxicity at 10 µM came out at 4.66%.

In the case of `CNC(=O)c1sc2ccccc2c1CC1CCCCN1Cc1ncc[nH]1` (stereo not given), the cytotoxicity at 10 µM came out at 2.35%.

For `N#CCCN1CCN(S(=O)(=O)c2ccc(Cl)s2)CC1`, the cytotoxicity at 10 µM was 14.7%.

As for `Cc1cc(C)c(S(N)(=O)=O)cc1C(=O)NCCN1CCCCC1`, the cytotoxicity at 10 µM is -5.52%.

`CN(C(=O)OC(C)(C)C)C1CCN(C(=O)c2cc(Cl)c[nH]2)C1` (stereo not given): the cytotoxicity at 10 µM came out at 2.5%.

With `Cc1ccc(C(=O)NCc2cc(F)ccc2N2CCCN(C)CC2)o1`, the cytotoxicity at 10 µM is -9.7%.

`CN(C)CCN(C)S(=O)(=O)Cc1ccc(Br)cc1`: the cytotoxicity at 10 µM worked out at 0.936%.

On to `COc1cc(NC2CCCN(c3ncccc3C#N)C2)cc(OC)c1` (stereo not given), for which the cytotoxicity at 10 µM was -9.25%.

Consider `CC(C(=O)N1CCN(C(=O)c2ccc(F)cc2F)CC1)n1ccnc1` (stereo not given), for which the cytotoxicity at 10 µM turned out to be 1.63%.

Take `Cc1ccc(C(=O)N2CCN(C(=O)C(C)n3ccnc3)CC2)cc1F` (stereo not given): the cytotoxicity at 10 µM was determined as 3.72%.

Take `Cc1cc(C(=O)NC2=NCCS2)c(C)n1-c1ccccn1`: the cytotoxicity at 10 µM amounted to 6.25%.

Regarding `Cc1nn(CC(C)C)c(N(C)C)c1CNCCCNS(C)(=O)=O`, the cytotoxicity at 10 µM was 1.73%.

As to `CC(NC(=O)c1cccs1)C(=O)NS(=O)(=O)c1ccc(C#N)cc1` (stereo not given), the cytotoxicity at 10 µM turned out to be 5.11%.

On to `Cc1noc(CCCNS(=O)(=O)N2CCCC2c2ccco2)n1` (stereo not given), for which the cytotoxicity at 10 µM was -7.88%.

In the case of `Cn1cccc1-c1nnc(C2(c3ccc4c(c3)OCO4)CCOCC2)o1`, the cytotoxicity at 10 µM is 20.3%.

For `CSCCN1C(=O)CC(C)(c2ccc(Br)cc2)C1=O` (stereo not given), the cytotoxicity at 10 µM was -8.98%.

With `CC(=O)c1ccc(Cl)c(Cl)c1OCC(=O)NCC(F)(F)F`, the cytotoxicity at 10 µM was -1.2%.

`c1cnc(N2CCO[C@H]3CN(CC4CCCC4)C[C@H]32)cn1`: the cytotoxicity at 10 µM is -101%.

As to `O=C1N(c2ccsc2)CCC12CCCN(c1ccccn1)C2` (stereo not given), the cytotoxicity at 10 µM is -103%.

As to `CC(=O)N1CCC2(CCN(CC3CCOC3)C2)CC1` (stereo not given), the cytotoxicity at 10 µM is -95%.

In the case of `O=C(c1cccnc1)N1C[C@@H]2CN(CCN3CCCC3)C(=O)[C@@H]2C1`, the cytotoxicity at 10 µM is -113%.

In the case of `O=C(Cc1ccco1)N1C[C@H]2CCC[C@@]2(COc2cccnc2)C1`, the cytotoxicity at 10 µM was -109%.

As for `O=C(C1=CCCC1)N1C[C@@H]2COC[C@]2(COCc2ccncc2)C1`, the cytotoxicity at 10 µM was -96.4%.

With `CN(C)C(=O)NC1COC2(CCN(C(=O)Nc3ccccc3)CC2)C1` (stereo not given), the cytotoxicity at 10 µM came to 0.179%.

As to `O=C1CCC2(CCNCC2)CN1Cc1nnc2ccccn12`, the cytotoxicity at 10 µM was -0.949%.

For `CS(=O)(=O)NC1CCN(CCOCc2ccccc2)CC1`, the cytotoxicity at 10 µM is 2.84%.

Regarding `Cc1cc(CNC(=O)c2cc(COc3cncc(Cl)c3)on2)n[nH]1`, the cytotoxicity at 10 µM came out at 16.1%.

`CCN1CC(c2ccccc2)CC2(CCN(Cc3ncc[nH]3)CC2)C1` (stereo not given): the cytotoxicity at 10 µM turned out to be 8.25%.

With `CN(Cc1nc(Cc2cccc(C(F)(F)F)c2)no1)CC1CCCCO1` (stereo not given), the cytotoxicity at 10 µM came to 3.64%.

For `Cc1c[nH]c(CN2CCC3(CCCN(Cc4ccc(F)c(F)c4)C3)C2)n1` (stereo not given), the cytotoxicity at 10 µM is -7.22%.

On to `Cc1nccn1CCCN1CCCC(c2nccn2CC2CCC2)C1` (stereo not given), for which the cytotoxicity at 10 µM was -13.7%.

Consider `Cc1cc(NC(C)Cc2cccs2)n2nccc2n1` (stereo not given), for which the cytotoxicity at 10 µM amounted to 1.22%.

For `CN(C(=O)c1cccnc1)C1CCCN(CCc2ccccc2)C1` (stereo not given), the cytotoxicity at 10 µM is -3.59%.

On to `Cc1cc(C)n(C2CCN(c3ncnc4c3CCNCC4)C2)n1` (stereo not given), for which the cytotoxicity at 10 µM amounted to 7.82%.

Consider `Cc1c(Cl)cc(C(=O)NCCc2ncnn2C)cc1Cl`, for which the cytotoxicity at 10 µM stood at 6.07%.

For `CCN(Cc1ccc(C(C)C)cc1)C(=O)c1csc(CN(C)C)n1`, the cytotoxicity at 10 µM is -3.84%.

For `O=C(C1CNCCN1C(=O)CCc1cccnc1)N1CCOCC1` (stereo not given), the cytotoxicity at 10 µM amounted to 4.82%.

In the case of `Nc1nc(Cn2ccnc2-c2cc(CN3CCCC3)cs2)cs1`, the cytotoxicity at 10 µM was 1.4%.

With `CCN(Cc1cnc(NCc2ccccc2)nc1)C1CCS(=O)(=O)C1` (stereo not given), the cytotoxicity at 10 µM was -15.3%.

As for `CCC(=O)N1CCC(n2cc(C(C)(C)O)nn2)CC1`, the cytotoxicity at 10 µM amounted to 3.92%.

Take `CN(Cc1ncc[nH]1)c1nc(-c2ccccn2)nc2c1CCNCC2`: the cytotoxicity at 10 µM was -0.796%.

Turning to `COc1cc(-c2cc(NC3CCCC3)nc3[nH]ccc23)nc(N)n1`, the cytotoxicity at 10 µM turned out to be 10.2%.

Take `Cc1nn(C)c(C)c1CN(C(=O)c1cnc(O)cn1)C(C)C`: the cytotoxicity at 10 µM came to 2.62%.

Take `Cc1cc(C2CCCCN2C(=O)CN2CC3(CCNCC3)OC2=O)no1` (stereo not given): the cytotoxicity at 10 µM came to 8.69%.

Turning to `CCCc1nnc(N2CCC3(CC2)CN(C)C(=O)O3)o1`, the cytotoxicity at 10 µM is 2.64%.

As for `Cc1[nH]c(-c2ccccc2)nc1C(=O)N1CCC2(CCCO2)CC1`, the cytotoxicity at 10 µM was 2.8%.

Regarding `Cc1nc(N2CCC(C(O)c3nccn3C)CC2)c2nc(C)oc2n1` (stereo not given), the cytotoxicity at 10 µM was -2.22%.

With `CCCN(Cc1nccn1C)C(=O)c1cc(C)nc(C)n1`, the cytotoxicity at 10 µM stood at 2.37%.

In the case of `COc1cc2c(cc1CNC(=O)C(C)n1ccnc1C(C)C)OCCO2` (stereo not given), the cytotoxicity at 10 µM was -1.3%.

`Cc1cnn(C(C)C2CC2)c1NC(=O)c1ccco1` (stereo not given): the cytotoxicity at 10 µM was -1.19%.

On to `O=C(CCC(F)(F)F)N1CCN(Cc2ccncc2)[C@@H]2CS(=O)(=O)C[C@@H]21`, for which the cytotoxicity at 10 µM is -2.11%.

As to `COc1ccc(C(=O)C2CCCN(c3cc(C#N)ccn3)C2)cc1OC` (stereo not given), the cytotoxicity at 10 µM was -0.312%.

Consider `Cc1cc(-c2nn(C)c(Cl)c2CN2CCOCC(O)C2)no1` (stereo not given), for which the cytotoxicity at 10 µM is -14.8%.

On to `CCc1cc(C(F)(F)F)c2c(C)nn(CC(=O)O)c2n1`, for which the cytotoxicity at 10 µM is 0.77%.

`CC1CCCCN1c1nc2c(c(=O)[nH]1)CCN(Cc1cccnc1)C2` (stereo not given): the cytotoxicity at 10 µM was -6.15%.

Regarding `CN(c1ccncn1)C1CC2(CCN(C(=O)c3cccs3)C2)C1` (stereo not given), the cytotoxicity at 10 µM was -5.05%.

Consider `CCc1ncc2c(n1)CN(Cc1nnc(Cc3ccccc3)o1)CC2`, for which the cytotoxicity at 10 µM is -3.04%.

`Cc1cn2c(n1)CCC(NC(=O)c1ccc(S(C)(=O)=O)o1)C2` (stereo not given): the cytotoxicity at 10 µM was -6.92%.

With `Cn1cc(C2CCCN2Cc2csc(C3CCCC3)n2)cn1` (stereo not given), the cytotoxicity at 10 µM was found to be 8.3%.

With `Clc1ccccc1-c1nnc(CNCCn2cccn2)o1`, the cytotoxicity at 10 µM came out at 1.4%.

`Cc1cc(CN(C)C(=O)c2ccc(OC(C)C)nc2)no1`: the cytotoxicity at 10 µM was -15.3%.

Consider `COc1ccc(C(=O)N2CCC(Nc3ccc(C)nn3)CC2)cc1`, for which the cytotoxicity at 10 µM is -8.51%.

`COCc1nc(C(=O)N2CCCC2c2cccs2)cs1` (stereo not given): the cytotoxicity at 10 µM is -5.16%.

`CCc1nnc2n1CCN(C(=O)c1cc(Br)c[nH]1)C2`: the cytotoxicity at 10 µM is -7.93%.

As for `CCc1nc(C2CCCN(C(=O)c3cn(C)nc3C)C2)no1` (stereo not given), the cytotoxicity at 10 µM is -14.5%.

`Cn1ccc(CN2CCC(NC(=O)Cc3ccccc3)CC2)cc1=O`: the cytotoxicity at 10 µM was -9.75%.

Turning to `O=C1CCC(C(=O)NCc2nn(-c3ccccc3)c3c2CCC3)CN1` (stereo not given), the cytotoxicity at 10 µM was -10.1%.

For the compound `O=C(NCc1nn(-c2ccccc2)c2c1CCC2)N1CCSCC1`, the cytotoxicity at 10 µM was -4.89%.

For the compound `Cc1cc(CN2CCC(c3ccnn3CCO)CC2)no1`, the cytotoxicity at 10 µM was -11.2%.

On to `O=C(NCCN1CCOCC1)c1n[nH]c(=O)c2ccccc12`, for which the cytotoxicity at 10 µM worked out at 0.376%.

With `CC(O)CN1CCN(C(=O)c2ccc(Cn3cccn3)cc2)CC1` (stereo not given), the cytotoxicity at 10 µM was -1.45%.

As to `O=C(O)c1ccc(S(=O)(=O)Nc2ccc(Cl)c(F)c2)c(F)c1`, the cytotoxicity at 10 µM was -14.3%.

Regarding `CCN1CCC(NC(=O)CN2CCc3c(ncn3C)C2)CC1`, the cytotoxicity at 10 µM stood at 1.85%.

In the case of `CCN(Cc1ccc2c(c1)OCCO2)C(=O)NCc1cc[nH]n1`, the cytotoxicity at 10 µM was 1.54%.

As to `CCc1nc(CN2CCCN(C(=O)CCSC)CC2)cs1`, the cytotoxicity at 10 µM is -5.41%.

Regarding `Cc1noc([C@@H]2C[C@H]3CN(Cc4ccc5c(c4)OCO5)C[C@H]3O2)n1`, the cytotoxicity at 10 µM was -113%.

Regarding `CC(C)N1CCc2c(C(=O)N3CCOCC3)nn(C)c2C1`, the cytotoxicity at 10 µM was -105%.

As for `COc1cccc(C(=O)N2CC[C@@H]3[C@H](CC2)N(C)CCS3(=O)=O)c1`, the cytotoxicity at 10 µM is -129%.

Turning to `O=C([C@@H]1C[C@@H]2CCN(c3cccc(F)c3)C[C@H]2O1)N1CCCC1`, the cytotoxicity at 10 µM is -1.34%.

For `Cc1nn(C)c(Cl)c1CNCc1cccnc1N1CCOCC1`, the cytotoxicity at 10 µM was -4.17%.

In the case of `CN(C)CCO[C@@H]1CC[C@H]2[C@H]1OCCN2C(=O)c1ccc(F)cc1`, the cytotoxicity at 10 µM was -7.1%.

With `CC(C)CN1C[C@H]2CCN(Cc3cccnc3)CC[C@H]2S1(=O)=O`, the cytotoxicity at 10 µM is -1.8%.

On to `O=C(NC1CCC1)[C@@H]1CC[C@@H]2[C@@H](CCN2CCc2ccccc2)O1`, for which the cytotoxicity at 10 µM is -127%.
